Test results: PMC7932937 (Clinical Pharmacokinetics, 2020)
Read-outs that look alike come from different tables or passages of the source.

How the values were obtained:
[1] = Population pharmacokinetic model; type: in vivo, people living with HIV
Summary of the method: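 Adults with HIV on rosuvastatin 5–20 mg daily. Plasma came from a rich-sampling study and from sparse samples at cohort visits, 0.2–38.5 h post-dose, and was assayed by UHPLC-MS/MS. Models tested one or two compartments with first-order, zero-order or mixed absorption. Absorption parameters were fixed from the rich data. Between-subject variability was log-normal; residual error additive on the log scale. Covariate thresholds: ΔOFV 3.84 forward, 7.88 backward.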

[2] = cited from earlier work
[3] = literature values ref 12, 26, 27; cited from earlier work
[4] = test system: baseline non-HDL-cholesterol; assay: Covariate analysis on baseline non-HDL-cholesterol in the PK/PD model; type: in vivo, people living with HIV; details: coadministration, final PK/PD model covariate
Summary of the method: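 Indirect-response model linked to the final population PK model (plasma rosuvastatin by UHPLC-MS/MS; daily doses 5–20 mg). Drug inhibits kin, with kout = kin/baseline. Covariates (ARV regimen, comedications, diabetes, weight, AST, ALT, age) were tested on baseline only, by stepwise forward inclusion and backward deletion. Continuous covariates were median-centred (linear or allometric), categorical ones coded 0/1. Cholesterol was measured enzymatically (cholesterol oxidase).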

[5] = estimated from full PK profiles (rich sampling), without variability
[6] = coadministered with cobicistat-boosted darunavir ref 20
[7] = coadministered with ritonavir-boosted atazanavir ref 19
[8] = coadministered with ritonavir-boosted darunavir ref 9
[9] = coadministered with ritonavir-boosted lopinavir ref 30

Cl decrease with boosted PIs that the study was powered to rule out ([1]; coadministered boosted PIs, univariate analysis)	absorption rate constant [1, 5]	duration of zero-order absorption [1, 5]	increase in rosuvastatin Vc ([1]; in women, univariate testing, not significant in multivariate analysis)	SMILES	increase in rosuvastatin AUC0–24 [2, 6]	increase in rosuvastatin Cmax [2, 6]	increase in rosuvastatin AUC0–24 [2, 7]	increase in rosuvastatin Cmax [2, 7]	increase in rosuvastatin AUC0–24 [2, 8]	increase in rosuvastatin Cmax [2, 8]	increase in rosuvastatin AUC0–24 [2, 9]	increase in rosuvastatin Cmax [2, 9]	volume of distributions [3]	decrease in the baseline non-HDL-cholesterol value [4]
≤ 22%	0.306 h⁻¹	0.461 h	three-fold	CC(C)c1nc(N(C)S(C)(=O)=O)nc(-c2ccc(F)cc2)c1/C=C/[C@@H](O)C[C@@H](O)CC(=O)O [rosuvastatin]	93%	277%	213%	600%	48%	143%	110%	370%	1255 to 4870 L	–
–	–	–	–	Cc1cc(C#N)cc(C)c1Oc1nc(Nc2ccc(C#N)cc2)nc(N)c1Br [etravirine]	–	–	–	–	–	–	–	–	–	14%
